# From ChEMBL document CHEMBL4321862, “Application of Bivalent Bioisostere Concept on Design and Discovery of Potent Opioid Receptor Modulators” (J Med Chem, 2019)
# pEC50, pKi: −log10 of the molar value. The source made the active and inactive calls.
# Experiments:
# Mu-type opioid receptor [1] = target: T1, Mu-type opioid receptor (Mus musculus, UniProt P42866); test: Displacement of [3H]-Naloxone from mouse mu opioid receptor expressed in CHO cells incubated for […] by competitive radioligand binding assay; assay type: cell-based
# [2] = target: Kappa-type opioid receptor (Mus musculus, UniProt P33534); test: Displacement of [3H]-[…] from mouse kappa opioid receptor expressed in CHO cells incubated for […] by competitive radioligand binding assay; assay type: cell-based
# [3] = target: Delta-type opioid receptor (Homo sapiens, UniProt P41143); test: Displacement of [3H]-[…] from human delta opioid receptor expressed in CHO cells incubated for […] by competitive radioligand binding assay; assay type: cell-based
# [4] = Selectivity index, ratio of Ki for mouse kappa opioid receptor expressed in CHO cells to Ki for mouse mu opioid receptor expressed in CHO cells
# [5] = Selectivity index, ratio of Ki for human delta opioid receptor expressed in CHO cells to Ki for mouse mu opioid receptor expressed in CHO cells
# Mu-type opioid receptor [6] = target: T1, Mu-type opioid receptor; test: Agonist activity at recombinant mouse mu opioid receptor expressed in CHO cell membrane assessed as [35]-GTPgammaS binding incubated for […] by scintillation counting method
# [7] = target: Mu-type opioid receptor (Mus musculus) (UniProt P42866); test: Agonist activity at recombinant mouse mu opioid receptor expressed in CHO cell membrane assessed as [35]-GTPgammaS binding incubated for […] by scintillation counting method relative to DAMGO
# Mus musculus [8] = test: Antinociceptive activity in Swiss Webster mouse assessed as increase in latency to tail withdrawal at 10 mg/kg, sc observed for 20 mins by warm water tail withdrawal assay; assay type: functional, organism-based
# Method in brief: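 Male Swiss Webster mice, 25–30 g, n = 5 per group, baseline tail latency 2–4 s accepted. Compound given s.c. in saline or water. Tail immersed in 56 ± 0.1 °C water 20 min post-dose, 10 s cutoff. %MPE = [(test − control)/(10 − control)] × 100. Saline and morphine as controls.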
# Mus musculus [9] = test: Inhibition of morphine-induced antinociceptive activity in Swiss Webster mouse assessed as decrease in latency to tail withdrawal at 10 mg/kg, sc administered 5 mins before morphine stimulation observed for 20 mins by warm water tail withdrawal assay; assay type: functional, organism-based
# Method in brief: (§1)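 Male Swiss Webster mice, n ≥ 5, baseline latency 2–4 s. Test compound given s.c. 5 min before morphine 10 mg/kg. Tail immersion at 56 ± 0.1 °C 20 min after morphine, 10 s cutoff, %MPE per mouse.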
# Mus musculus [10] = test: Inhibition of morphine-induced antinociceptive activity in subcutaneously dosed Swiss Webster mouse assessed as decrease in latency to tail withdrawal administered 5 mins before morphine stimulation observed for 20 mins by warm water tail withdrawal assay; assay type: functional; method in brief: as §1
# [11] = target: Mu-type opioid receptor (Mus musculus) (UniProt P42866); test: Agonist activity at mouse mu opioid receptor expressed in CHO cells assessed as inhibition of forskolin-induced cAMP formation incubated for 8 min followed by forskolin stimulation by ELISA; assay type: functional, cell-based
# Method in brief: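 mMOR-CHO cells grown to confluency, pre-incubated 30 min at 37°C with 1 mM IBMX, 200 μM Ro 20-1724, bovine serum albumin and 20 mM HEPES (pH 7.2-7.5). Ligand then added with 10 μM forskolin for 8 min at 37°C. Media removed, cells rinsed with PBS, cAMP measured by ELISA. DMEM/F12 used as solvent throughout.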
# Mus musculus [12] = test: Inhibition of opioid-withdrawal symptom in morphine-pelleted Swiss Webster mouse assessed as reduction in wet dog shakes at 1 mg/kg, sc observed after 20 mins; assay type: functional, organism-based
# Method in brief: (§2)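 Male Swiss Webster mice, n = 5, implanted with 75 mg morphine pellet at base of neck. After 72 h, 30 min habituation in observation chamber, then test compound s.c. Wet-dog shakes, escape jumps and paw tremors counted over 20 min.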
# Mus musculus [13] = test: Inhibition of opioid-withdrawal symptom in morphine-pelleted Swiss Webster mouse assessed as reduction in escape jumps at 1 mg/kg, sc observed after 20 mins; assay type: functional, organism-based; method in brief: as §2
# Mus musculus [14] = test: Inhibition of opioid-withdrawal symptom in morphine-pelleted Swiss Webster mouse assessed as reduction in paw tremors at 1 mg/kg, sc observed after 20 mins; assay type: functional, organism-based; method in brief: as §2
SMILES,pKi (Mu-type opioid receptor [1]),pKi [2],pKi [3],Ratio Ki [4],Ratio Ki [5],pEC50 (Mu-type opioid receptor [6]),Emax [7],Activity (Mus musculus [8]),inhibition (Mus musculus [9]),AD50 (Mus musculus [10]),Emax [11],inhibition (Mus musculus [12]),inhibition (Mus musculus [13]),inhibition (Mus musculus [14])
Cl.O=C(N[C@@H]1CC[C@@]2(O)[C@H]3Cc4ccc(O)c5c4[C@@]2(CCN3CC2CC2)[C@H]1O5)c1ccc2ccsc2c1,9.82,9.70,8.69,1.3,13.6,9.68,58.7%,Active,–,–,–,–,–,–
O=C(N[C@H]1CC[C@@]2(O)[C@H]3Cc4ccc(O)c5c4[C@@]2(CCN3CC2CC2)[C@H]1O5)c1cccc2ccoc12,–,8.29,–,–,–,–,12.9%,–,–,–,–,–,–,–
Cl.O=C(N[C@@H]1CC[C@@]2(O)[C@H]3Cc4ccc(O)c5c4[C@@]2(CCN3CC2CC2)[C@H]1O5)c1cc2ccccc2o1,9.80,9.64,8.71,1.4,12.1,9.41,64.5%,Active,–,–,–,–,–,–
Cl.O=C(N[C@H]1CC[C@@]2(O)[C@H]3Cc4ccc(O)c5c4[C@@]2(CCN3CC2CC2)[C@H]1O5)c1coc2ccccc12,9.57,8.47,7.77,12.5,62.3,8.80,18.7%,–,Active,2.51 mg/kg,–,–,–,–
Cl.O=C(N[C@H]1CC[C@@]2(O)[C@H]3Cc4ccc(O)c5c4[C@@]2(CCN3CC2CC2)[C@H]1O5)c1cc2ccccc2o1,9.36,8.78,7.44,3.8,81.6,8.26,34%,–,Active,3.21 mg/kg,–,–,–,–
Cl.O=C(N[C@@H]1CC[C@@]2(O)[C@H]3Cc4ccc(O)c5c4[C@@]2(CCN3CC2CC2)[C@H]1O5)c1csc2ccccc12,9.85,9.32,7.73,3.4,133.21,9.43,29.9%,–,–,–,–,–,–,–
Cl.O=C(N[C@H]1CC[C@@]2(O)[C@H]3Cc4ccc(O)c5c4[C@@]2(CCN3CC2CC2)[C@H]1O5)c1ccc2ccsc2c1,9.55,8.43,7.65,13.3,79.6,8.52,18.1%,–,–,–,–,–,–,–
Cl.O=C(N[C@H]1CC[C@@]2(O)[C@H]3Cc4ccc(O)c5c4[C@@]2(CCN3CC2CC2)[C@H]1O5)c1cccc2sccc12,9.59,8.63,8.16,9,26.3,8.98,16.1%,–,–,–,–,–,–,–
Cl.O=C(N[C@H]1CC[C@@]2(O)[C@H]3Cc4ccc(O)c5c4[C@@]2(CCN3CC2CC2)[C@H]1O5)c1cc2ccccc2s1,9.57,8.92,7.84,4.5,53,8.40,22.9%,–,–,–,–,–,–,–
Cl.O=C(N[C@H]1CC[C@@]2(O)[C@H]3Cc4ccc(O)c5c4[C@@]2(CCN3CC2CC2)[C@H]1O5)c1csc2ccccc12,9.70,8.62,8.04,11.9,45.4,8.73,14.3%,–,–,–,–,–,–,–
C[C@@H](NC(=O)[C@@H](N)Cc1ccc(O)cc1)C(=O)NCC(=O)N(C)[C@@H](Cc1ccccc1)C(=O)NCCO,–,–,–,–,–,–,–,–,–,–,82.4%,–,–,–
Cl.O=C(N[C@@H]1CC[C@@]2(O)[C@H]3Cc4ccc(O)c5c4[C@@]2(CCN3CC2CC2)[C@H]1O5)c1cc2ccccc2s1,9.85,9.70,8.86,1.4,9.9,9.62,59%,Active,–,–,–,–,–,–
Cl.O=C(N[C@H]1CC[C@@]2(O)[C@H]3Cc4ccc(O)c5c4[C@@]2(CCN3CC2CC2)[C@H]1O5)c1ccc2occc2c1,9.46,8.37,7.54,12.1,82.9,8.43,17.7%,–,Active,2.03 mg/kg,–,–,–,–
Cl.O=C(N[C@@H]1CC[C@@]2(O)[C@H]3Cc4ccc(O)c5c4[C@@]2(CCN3CC2CC2)[C@H]1O5)c1coc2ccccc12,9.89,9.52,7.99,2.3,79.2,9.33,43.2%,–,–,–,–,–,–,–
Cl.O=C(N[C@@H]1CC[C@@]2(O)[C@H]3Cc4ccc(O)c5c4[C@@]2(CCN3CC2CC2)[C@H]1O5)c1cccc2occc12,9.77,9.10,7.15,4.7,415,9.23,23.6%,–,Active,2.79 mg/kg,–,–,–,–
Cl.O=C(N[C@@H]1CC[C@@]2(O)[C@H]3Cc4ccc(O)c5c4[C@@]2(CCN3CC2CC2)[C@H]1O5)c1ccc2occc2c1,9.82,9.68,8.27,1.4,35.4,9.39,52.2%,Active,–,–,–,–,–,–
Cl.O=C(N[C@H]1CC[C@@]2(O)[C@H]3Cc4ccc(O)c5c4[C@@]2(CCN3CC2CC2)[C@H]1O5)c1ccc2sccc2c1,9.41,8.66,7.93,5.6,30.4,8.61,18.9%,–,–,–,–,–,–,–
Cl.O=C(N[C@@H]1CC[C@@]2(O)[C@H]3Cc4ccc(O)c5c4[C@@]2(CCN3CC2CC2)[C@H]1O5)c1ccc2ccoc2c1,9.74,9.52,7.91,1.7,68.1,9.23,21.1%,Active,–,–,–,–,–,–
Cl.O=C(N[C@@H]1CC[C@@]2(O)[C@H]3Cc4ccc(O)c5c4[C@@]2(CCN3CC2CC2)[C@H]1O5)c1ccc2sccc2c1,9.85,9.68,8.87,1.5,9.7,9.72,75.4%,Active,–,–,–,–,–,–
Cl.O=C(N[C@@H]1CC[C@@]2(O)[C@H]3Cc4ccc(O)c5c4[C@@]2(CCN3CC2CC2)[C@H]1O5)c1cccc2sccc12,9.80,9.12,7.62,4.7,150.3,9.49,23.1%,–,–,–,–,–,–,–
Cl.O=C(N[C@@H]1CC[C@@]2(O)[C@H]3Cc4ccc(O)c5c4[C@@]2(CCN3CC2CC2)[C@H]1O5)c1cccc2ccsc12,9.72,8.79,7.41,8.5,204.9,8.53,–,–,–,–,–,–,–,–
Cl.O=C(N[C@H]1CC[C@@]2(O)[C@H]3Cc4ccc(O)c5c4[C@@]2(CCN3CC2CC2)[C@H]1O5)c1ccc2ccoc2c1,9.54,8.78,7.51,5.7,105.8,8.65,30.5%,–,–,–,–,–,–,–
C=CCN1CC[C@]23c4c5ccc(O)c4O[C@H]2C(=O)CC[C@@]3(O)[C@H]1C5,–,–,–,–,–,–,–,–,–,–,–,Active,Active,Active
